High-throughput results: PubChem BioAssay, The Scripps Research Institute Molecular Screening Center
PAFAH1B3 FP inh: PAFAH1B3 enzyme inhibitors, primary screen, biochemical, fluorescence polarization, human; Platelet-activating factor acetylhydrolase IB subunit alpha1 (Homo sapiens), Q15102; recombinant PAFAH1B3, FP-rhodamine probe; 340,000 tested, 0.28% active; AID 492972, 2010; inhibition, % at 3.39 µM;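 active means inhibition above the screen-wide average of all tested compounds plus 3 SD, cut at about 25% in these data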;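 further: 0% = enzyme with DMSO only and 100% = wells lacking PAFAH1B3 protein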
Target sequence (Q15102 whole entry, looked up): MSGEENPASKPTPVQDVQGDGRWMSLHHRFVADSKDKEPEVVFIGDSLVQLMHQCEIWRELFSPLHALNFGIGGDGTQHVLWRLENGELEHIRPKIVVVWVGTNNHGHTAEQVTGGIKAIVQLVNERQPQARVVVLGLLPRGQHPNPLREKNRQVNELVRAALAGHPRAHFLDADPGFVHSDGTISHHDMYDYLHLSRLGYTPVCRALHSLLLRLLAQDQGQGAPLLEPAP
VIM-2 inhibitor: VIM-2 metallo-beta-lactamase inhibitors, primary screen, biochemical, epi-absorbance readout, Pseudomonas aeruginosa enzyme. purified VIM-2, nitrocefin hydrolysis, epi-absorbance fluorescence. inhibition, % at 5.6 µM. 290,000 tested, 0.89% active. AID 1527, 2009;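 active means inhibition above the mean of all tested compounds plus 3 SD, cutoff set per screening run, cut at about 7.5% in these data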;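 further: red hydrolysis product quenches plate fluorescence so inhibitors raise well fluorescence; 0% = enzyme with DMSO and 100% = DMSO without enzyme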
IMP-1 inh: IMP-1 metallo-beta-lactamase inhibitors, primary screen, biochemical, epi-absorbance readout, Pseudomonas aeruginosa enzyme; metallo-beta-lactamase IMP-1 (Pseudomonas aeruginosa); inhibition, % at 5.6 µM; 290,000 tested, 0.45% active; purified IMP-1, nitrocefin hydrolysis, epi-absorbance fluorescence;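 active means inhibition above the mean plus 3 SD of all compounds in the same screening run, cut at about 4.5% in these data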;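 further: 0% = IMP-1 with DMSO and 100% = DMSO wells lacking enzyme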
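Assay system: purified IMP-1; Quantity: IMP-1 0.2 nM before substrate addition; Medium: HEPES buffer pH 7.1 with ZnSO4 and Brij 35; Incubation: 15 min enzyme–compound preincubation, then 25 min nitrocefin reaction, 25 °C; Signal: fluorescence quenching readout, ex 480/em 530 nm; Controls: DMSO with and without IMP-1; Repeats: singlicate testing.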
PAFAH1B2 FP inh: PAFAH1B2 enzyme inhibitors, primary screen, biochemical, fluorescence polarization, human; AID 492953, 2010; 340,000 tested, 1.2% active; inhibition, % at 3.39 µM; Platelet-activating factor acetylhydrolase IB subunit alpha2 (Homo sapiens), P68402; recombinant PAFAH1B2, FP-rhodamine activity probe;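 active means inhibition above the mean of all tested compounds plus 3 SD, cut at about 24% in these data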;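 further: 0% = enzyme with DMSO and 100% = wells lacking PAFAH1B2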
PAFAH2 FP inh: PAFAH2 enzyme inhibitors, primary screen, biochemical, fluorescence polarization, human; recombinant PAFAH2, FP-rhodamine activity probe; 340,000 tested, 0.99% active; inhibition, % at 3.39 µM; Platelet-activating factor acetylhydrolase 2, cytoplasmic (Homo sapiens), Q99487; AID 492956, 2010;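 active means inhibition above the mean over all tested compounds plus 3 SD, cut at about 30% in these data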;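 further: inhibitors block probe labeling of enzyme so polarization drops; 0% = enzyme with DMSO and 100% = wells lacking PAFAH2 protein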
pPAFAH FP inh: pPAFAH enzyme inhibitors, primary screen, biochemical, fluorescence polarization, human. Platelet-activating factor acetylhydrolase (Homo sapiens), Q13093. inhibition, % at 3.39 µM. AID 463082, 2010. recombinant pPAFAH, FP-rhodamine probe fluorescence polarization. 330,000 tested, 1.5% active;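 active means inhibition above the mean inhibition across the screen plus 3 SD, cut at about 25% in these data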;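 further: inhibitors block binding of the rhodamine activity-based probe so polarization drops; 0% = enzyme with DMSO and 100% = wells lacking pPAFAH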
Target sequence (Q13093 whole entry, looked up): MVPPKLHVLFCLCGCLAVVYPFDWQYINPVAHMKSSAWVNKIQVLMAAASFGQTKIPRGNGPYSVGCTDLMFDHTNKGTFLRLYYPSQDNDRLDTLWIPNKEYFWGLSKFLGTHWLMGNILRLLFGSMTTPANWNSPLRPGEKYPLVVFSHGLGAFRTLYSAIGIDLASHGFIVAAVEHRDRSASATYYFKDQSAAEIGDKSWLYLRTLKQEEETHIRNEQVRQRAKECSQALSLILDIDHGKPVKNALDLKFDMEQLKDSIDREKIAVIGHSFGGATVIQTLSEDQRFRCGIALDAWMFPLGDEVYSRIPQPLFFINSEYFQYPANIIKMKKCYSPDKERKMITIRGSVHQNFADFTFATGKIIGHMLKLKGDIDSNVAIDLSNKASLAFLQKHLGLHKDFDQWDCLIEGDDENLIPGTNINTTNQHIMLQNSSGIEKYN
pPAFAH confirm: pPAFAH (PLA2G7) enzyme inhibitors, confirmation, biochemical, fluorescence polarization, human; shares compounds with pPAFAH FP inh; recombinant pPAFAH, FP-Rh probe fluorescence polarization; inhibition, % at 3.39 µM; 2,300 tested, 72% active; AID 463230, 2010;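 active means mean inhibition of the triplicate above the hit cutoff set for the earlier primary screen, cut at about 25% in these data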;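 further: 0% = enzyme with DMSO and 100% = wells lacking pPAFAH enzyme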
* hit, by the source's call; . = no result given. An excerpt weighted towards active compounds, which were near 3.6% of everything screened.

SMILES	PAFAH1B3 FP inh	VIM-2 inhibitor	IMP-1 inh	PAFAH1B2 FP inh	PAFAH2 FP inh	pPAFAH FP inh	pPAFAH confirm
COc1ccc(S(=O)(=O)NC(C)CCc2ccccc2)cc1 (configuration not stated)	7.7	-2.2	-2.6	16.3	-2.7	1.2	.
Cn1c(=O)c(N)c2c3c(c(Br)ccc31)C(=O)c1ccccc1-2	38.3*	8.4*	-0.3	28.7*	40.0*	42.6*	39.4*
O=C(O)c1cccc(N2C(=O)c3cc([N+](=O)[O-])cc4cc([N+](=O)[O-])cc(c34)C2=O)c1	33.9*	1.2	1.0	9.7	20.0	44.7*	20.6
Cc1ccc(S(=O)(=O)n2nc(OC(=O)c3cccc(F)c3)cc2N)cc1	8.1	0.9	-3.9	9.2	-2.5	1.9	.
Cc1cccc(-c2n[nH]c(=S)n2Cc2ccccc2)c1	0.2	-2.1	-1.5	11.4	4.7	-2.0	.
C/C(CC(=O)Nc1ccc2ccccc2c1)=N\NC(=O)c1ccc(O)c(O)c1	11.7	-5.2	-4.7	4.6	14.2	53.8*	54.8*
O=C(O)C1Nc2c(O)cccc2C2C=CCC12 (configuration not stated)	39.5*	11.7*	-1.7	35.8*	50.2*	87.7*	42.5*
CSc1ccc(C(c2c(C)[nH][nH]c2=O)c2c(C)[nH][nH]c2=O)cc1	6.3	-0.2	-1.1	3.0	6.1	-8.8	.
Cc1cc(Cl)ccc1OCC(=O)NCCCn1ccnc1	4.9	-7.5	-2.5	7.6	6.4	8.1	.
CCc1cc2c(-c3ccccc3)cc(=O)oc2cc1OCC(C)=O	10.0	5.5	-2.4	3.2	-4.2	15.2	.
O=C(O)C1Nc2ccc(Br)cc2C2C=CCC12 (configuration not stated)	39.6*	-0.5	-3.2	46.6*	79.0*	70.4*	61.0*
COc1cccc(NC(=O)COC(=O)c2nc(Cl)ccc2Cl)c1	2.3	-1.8	-2.9	-5.2	-2.9	9.2	.
CCn1nc([N+](=O)[O-])c(C(C#N)c2nc3cc(C(F)(F)F)ccc3s2)c(Cl)c1=O (configuration not stated)	14.9	-4.1	-9.3	30.9*	41.5*	79.6*	69.7*
Cc1nc2ccc(F)cc2cc1C(=O)Nc1ccc(Cl)c(Cl)c1	-6.3	-2.5	-1.9	-0.3	-10.1	42.2*	1.6
CCN(CC(=O)Nc1c(F)cccc1F)C(=O)/C=C/c1ccc2ccccc2n1	5.8	.	.	-1.1	14.7	39.6*	25.0*
COc1ccc(-c2nnc3c4ccccc4c(C)nn23)cc1	6.9	7.3	-2.0	2.9	-5.6	-4.3	.
CCNc1ccc2noc3c2c1C(=O)c1ccccc1-3	103.8*	3.6	-0.9	113.9*	114.0*	105.6*	99.1*
CCN1CCc2c(sc(NC(=O)c3ccc(S(=O)(=O)N4CCOCC4)cc3)c2C(N)=O)C1	-0.9	3.4	-2.2	8.8	-6.9	-5.3	.
CC(=O)c1cccc(NC(=O)C2CC(=O)N(C3CCCC3)C2)c1 (configuration not stated)	-2.9	.	.	1.3	-1.9	4.7	.
COc1ccc(NC(=O)c2c(F)cccc2F)cc1S(=O)(=O)Nc1ccc(Br)cc1	-8.2	0.7	-0.4	-0.3	-12.0	35.7*	28.4*
Cc1ccc(/C=C2\SC(=S)N(/N=C/c3cc([N+](=O)[O-])ccc3O)C2=O)o1	45.9*	0.9	2.1	26.3*	73.8*	63.3*	56.1*
C=CCn1c(SCC(=O)c2ccc(O)c(O)c2)nnc1-c1cccc(C)c1	8.5	.	.	9.4	29.3	35.0*	79.6*
COc1cccc(NC(=O)c2ccccc2F)c1	0.2	.	.	-5.7	-0.1	3.1	.
N#CCc1nn2c3c(cnc2c1C#N)C(=O)CCC3	11.5	-2.4	-2.0	3.0	0.6	52.7*	3.5
C=C(CN(C)C)C(=O)c1cc(C)ccc1C	6.2	.	.	10.3	3.2	.	.
SMILES	PAFAH1B3 FP inh	VIM-2 inhibitor	IMP-1 inh	PAFAH1B2 FP inh	PAFAH2 FP inh	pPAFAH FP inh	pPAFAH confirm
O=C(O)C1Nc2c(Cl)cc(Cl)cc2C2C=CCC12 (configuration not stated)	22.2	4.4	-0.4	36.1*	82.3*	81.1*	42.8*
Cn1nc(-c2ccccc2)cc1NC(=O)c1ccc(Cl)cc1	-5.8	.	.	4.5	-11.0	0.5	.
CSc1ccc(COC(=O)c2cc([N+](=O)[O-])ccc2N2CCOCC2)cc1	0.2	.	.	8.2	1.2	40.3*	42.2*
CSCCC(NC(=O)c1ccccc1)C(=O)N(C)CC(=O)Nc1ccc(N2CCOCC2)cc1 (configuration not stated)	4.5	-2.6	-2.0	2.6	9.4	35.9*	31.6*
CCOc1ccccc1NC(=O)c1cccc(S(=O)(=O)N(Cc2ccccc2)c2ccccc2OC)c1	-4.0	-1.0	-0.9	-4.6	-9.1	1.6	.
Cc1nn(-c2ccc(Br)cc2)c(=O)c2ccccc12	4.9	0.3	0.5	0.8	3.3	51.1*	3.1
Cc1ccc(C(=O)N2CCCC(CCC(=O)N3CCN(c4ccccn4)CC3)C2)cc1C (configuration not stated)	5.3	0.9	-1.1	-2.0	2.8	34.9*	22.2
C[C@H]1CN([C@@H](C)CO)C(=O)c2cccc(NS(=O)(=O)c3ccc(F)cc3)c2O[C@H]1CN(C)Cc1ccc(Cl)c(Cl)c1	-3.6	.	.	3.0	1.8	37.3*	45.8*
CCOc1cc(CNc2ccc(O)cc2)ccc1OCc1ccc(Cl)cc1Cl	16.2	-2.2	-1.5	11.2	11.0	36.0*	21.5
O=C(O)C1Nc2c(Cl)cc(Cl)c(Cl)c2C2C=CCC12 (configuration not stated)	8.7	2.8	2.9	11.3	54.5*	41.0*	33.2*
O=C(CSc1nccc(-c2cccs2)n1)Nc1ccc(Cl)cc1	12.2	-0.3	-1.8	5.0	-11.6	-2.1	.
O=C(COC(=O)c1cccs1)Nc1nc(-c2ccccc2)cs1	2.9	-1.9	-1.9	-4.3	9.2	1.5	.
CS(=O)(=O)/C(C#N)=C\c1cnc(S(=O)(=O)c2ccccc2)s1	.	-2.5	-1.9	.	.	1.3	.
CCOc1ccc(NS(=O)(=O)c2ccc3[nH]c(=O)oc3c2)cc1	5.3	-4.6	-4.4	2.7	5.3	54.6*	52.2*
OCCN(CCO)c1cc2c3ccccc3ccc2c2ccccc12	11.0	.	.	5.5	18.4	.	.
